Drawing on ChEMBL document CHEMBL4513216, “Probing the Open Global Health Chemical Diversity Library for Multistage-Active Starting Points for Next-Generation Antimalarials” (ACS Infect Dis, 2020), this text covers cytotoxicity for 96 molecules.

The series can be described thus: Toxicity liver stage against HepG2, at 10uM. Type of series: cell-based. Conditions: human, HepG2-A16-CD81EGFP cells; read-out: INHIBITION
On the set-up: test concentration 10 uM, cell line HepG2-A16-CD81EGFP. In outline:
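Uninfected HepG2-A16-CD81EGFP cells, 3 × 10^3 per well, 1536-well, plated on prespotted compound at 10 μM final, parasite-free screening media added to match infected plates; puromycin 10 μM positive, DMSO 0.5% negative; run in parallel with 48 h PbLuc assay at 37 °C, 5% CO2; viability by CellTiter-Glo luminescence, normalized to controls.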
Regarding `CC(C)c1nnc(NC(=O)CCC(=O)NCC2CCCO2)s1` (stereo unspecified), the cytotoxicity at 10 µM is -9.58%.
For `CN1CCOC[C@H]1c1nc(-c2ccncc2)c[nH]1`, the cytotoxicity at 10 µM came to 2.23%.
In the case of `Cc1ccc(S(=O)(=O)NC[C@H]2OC[C@@H](NCc3cccs3)[C@@H]2O)cc1`, the cytotoxicity at 10 µM is -3.24%.
To `Cc1ccn2c(=O)cc(CSCC(=O)Nc3nnc(C(C)C)s3)nc2c1` belongs -8.93%.
To `CCc1ccccc1NCc1nc2[nH]c(C)c(C)c(=O)n2n1` belongs 7.98%; to `COC(=O)CSc1nnc(CCNC(=O)OC(C)(C)C)o1`, 4.34%.
To `COc1ccc2c3c1CN(C(C)=O)CC3=CC(C)(C)CO2` belongs 10.1%; to `COC1CN(C(=O)OCC(C)C)CCC(=O)N(C)c2ccccc21` (stereo unspecified), -0.321%.
As to `O=C(Nc1cccnc1-n1cc(Cl)cn1)C1CCCCC1`, the cytotoxicity at 10 µM was -39%.
As for `Cc1nn(C)c(C)c1C1SCC(=O)Nc2c1c(O)nn2C(C)C` (stereo unspecified), the cytotoxicity at 10 µM is -6.82%.
To `CSc1ccc(C2SCC(=O)Nc3c2c(=O)[nH]n3C2CCOCC2)cc1` (stereo unspecified) belongs -14.9%; to `O=C(Nc1ccc(Br)cc1F)c1ccc(N2CCOCC2)nn1`, 22.4%; to `Cc1ccccc1-c1csc2c(=O)[nH]c(N3CCCC(C(=O)O)C3)nc12` (stereo unspecified), -3.16%.
To `Cn1cnc(S(=O)(=O)NCC(C)(O)c2ccc3c(c2)OCO3)c1` (stereo unspecified) belongs -4.44%; to `COCC(=O)N1CC[C@H]2[C@H]1CCN2CC(C)C`, 1.18%.
Regarding `CCN1CC2(CC1=O)CN(C(=O)C(C)C)CCN(S(=O)(=O)CC)C2` (stereo unspecified), the cytotoxicity at 10 µM is 16%.
With `Cc1nc(Nc2ccc(Cl)cn2)sc1C(=O)NCCCN1CCCCC1`, the cytotoxicity at 10 µM came out at 1.66%.
Then `O=c1[nH]c2c(c(=O)n1C1CCCCC1)CCC2NCc1ccccc1` (stereo unspecified), with -5.43%; and `CC(C)n1c(=O)c2sccc2n(CC(=O)Nc2ccccc2)c1=O`, with 8.02%.
To `CCc1noc(C2CCCCN2C(=O)c2cc(C)n(C)n2)n1` (stereo unspecified) belongs 11.2%; to `CN1CCNCC(Cc2cnc3ccccc3c2)C1` (stereo unspecified), -12.4%.
To `NC(=O)c1cccc(C2CCN(c3ncccn3)CC2)n1` belongs 0.00505%.
Turning to `CC(C)CN1CCCC1c1cc[nH]n1` (stereo unspecified), the cytotoxicity at 10 µM worked out at 9.95%.
For the molecule `Nc1nccc(C2CCCCN2Cc2cccc(F)c2)n1` (stereo unspecified), the cytotoxicity at 10 µM is -4%.
To `Cn1cc(CN2CCc3nc(-c4ccccn4)nc(O)c3C2)cn1` belongs -3.81%; to `Cc1nc(Nc2nccs2)cc(C2CCCN2C2CCOCC2)n1` (stereo unspecified), -7.08%.
To `COCCNc1nnc(S(=O)(=O)CCC(C)(C)C#N)s1` belongs 10.7%; to `CCN(CC)CC(=O)N1CCN(CCc2ccncc2)CC1`, -44.7%; to `CCOc1ncccc1NC(=O)N1CCOCC1C` (stereo unspecified), 10.3%.
Then `CN(C)c1ccc(C(=O)NCc2cccnc2-n2cncn2)cc1F`, with 2.84%; and `CNS(=O)(=O)c1cccc(C(C)NCc2cccc(C)c2C)c1` (stereo unspecified), with 9.44%.
For the molecule `COCCN(Cc1ccc(F)cc1Cl)C(=O)c1ccccn1`, the cytotoxicity at 10 µM came to 11.8%.
With `Cn1ncnc1CNc1ccc2c(c1)N(C(=O)OC(C)(C)C)CCC2`, the cytotoxicity at 10 µM is 6.37%.
Turning to `CCSCc1cccc(NC2CCN(C)C2=O)c1` (stereo unspecified), the cytotoxicity at 10 µM worked out at 1.18%.
Then `CCCc1nc(CNc2cc(CS(C)(=O)=O)ccc2Cl)no1`, with -2.07%.
As for `CC(C)Nc1cccc(CNC(=O)N2CCC[C@@H]2CO)c1`, the cytotoxicity at 10 µM came to 1.96%.
Regarding `Cc1cscc1C(=O)Nc1cc(CSCCO)ccn1`, the cytotoxicity at 10 µM is -25.5%.
Then `CC(C)c1ccc(CNC(C)c2ccc(S(=O)(=O)N(C)C)cc2)cc1` (stereo unspecified), with 32.6%; and `Cc1csc(C(C#N)C(=O)NCc2ccccc2)n1` (stereo unspecified), with 4.02%; and `CS(=O)(=O)c1ccc(C(=O)NCc2nc3cc(F)ccc3[nH]2)cc1`, with -3.34%.
To `CC(C)CSCCCNC(=O)C1CCC1` belongs -4.47%.
To `CC(=O)N(C)Cc1ccccc1NC(=O)N(C)CCc1cccs1` belongs -10.4%; to `COCC(C)N(C)C(=O)NC1CCN(c2ncccn2)CC1` (stereo unspecified), -12.5%.
As for `CS(=O)(=O)Cc1nc(CN2CCC(C(F)(F)F)CC2)cs1`, the cytotoxicity at 10 µM is -10.9%.
Regarding `Cn1ccnc1C(=O)NC[C@H]1OC[C@@H]2CCN(S(C)(=O)=O)C[C@@H]21`, the cytotoxicity at 10 µM was -101%.
Then `CCS(=O)(=O)N1CCCn2nnc(CNC(C)=O)c2C1`, with -113%; and `C=C(C)COc1cccc(C(=O)N2CCC3(CCOCC3)CC2)c1`, with -47.1%.
Then `Cc1cc(NC(=O)CNCc2csc(-c3cnccn3)n2)ccc1Cl`, with -3.52%; and `Cc1cc(N2CCN(C(=O)Cc3ccc4c(c3)OCO4)CC2)cc(C)n1`, with -18%.
To `c1csc(CN2CCCN(c3ccc(Cn4ccnc4)cn3)CC2)c1` belongs -18.2%; to `Cc1n[nH]c(C)c1CCC(=O)NCC1COc2ccccc2C1` (stereo unspecified), -40.2%.
Consider `Cc1ncsc1C(=O)NCc1cccnc1N(C)CCc1ccccn1`, for which the cytotoxicity at 10 µM was -14.5%.
To `CN1CCN(C(=O)NCCc2ccc(F)cc2)[C@H]2CS(=O)(=O)C[C@H]21` belongs 10.8%.
Then `CCN1CC2(CCN(C(=O)C(C)Oc3ccc(F)cc3F)CC2)OC1=O` (stereo unspecified), with -1.98%; and `O=C1NCCN2CCN(Cc3ccc(Cl)c(Cl)c3)CC12` (stereo unspecified), with -4.92%.
To `Nc1nccc(N2CCNC(C(=O)NCc3ccccn3)C2)n1` (stereo unspecified) belongs -48.5%.
As to `Cc1cc(F)ccc1S(=O)(=O)N1C[C@@H](C)[C@@](C)(O)C1`, the cytotoxicity at 10 µM was -7.25%.
Then `O=c1cc(C2CCNCC2)nc(Cc2cccc(Cl)c2)[nH]1`, with -0.869%.
To `O=C(C1CC1)N1CCc2c(ncnc2NCCc2nc3c(s2)CCC3)C1` belongs -1.05%; to `CCCN1CCC(N2CCC(Cn3cc(C4CC4)nn3)CC2)CC1`, -1.98%.
To `O=C(Nc1ccc(I)cc1C(=O)NCCN1CCOCC1)c1ccco1` belongs 0.512%; to `CC(=O)Nc1ccc(CNC(=O)CNCc2snnc2C)cc1`, 8.43%; to `CCn1ccnc1CN(C)c1cc(C2CC2)ncn1`, -47.9%.
Take `Cc1nc(N2CCC(C(O)c3nccn3C)CC2)c2c(C)noc2n1` (stereo unspecified): the cytotoxicity at 10 µM stood at 7.54%.
Then `CCc1ccc(NC(=O)CCN2CC(n3nc(C)cc3C)C2)cc1`, with -8.03%; and `O=C(NCC(F)F)c1ccc(S(=O)(=O)NCCc2ccncc2)cc1`, with -7.88%.
For `C=C(C)COc1cccc(CNCCc2nc(N)cc(O)n2)c1`, the cytotoxicity at 10 µM was -47.1%.
Then `CCn1c(C2CCNCC2)nn(CCCc2ccccc2)c1=O`, with 1.4%; and `COCc1cc(O)nc(C2CCCN(Cc3cc(OC)ccc3F)C2)n1` (stereo unspecified), with 4.42%.
To `Cc1ccc(CCC(=O)N2CCC(Nc3cccnn3)CC2)cc1` belongs -5.36%.
For the molecule `COCCN1CCC(CNC(=O)C2(c3ccc(Br)cc3)CCCC2)C1` (stereo unspecified), the cytotoxicity at 10 µM is -5.3%.
To `O=C1NCCN1C1CCN(Cc2coc(-c3ccc(F)cc3)n2)CC1` belongs -3.52%; to `Cn1cc(CN2CCCN(C(=O)c3ccc4ccccc4n3)CC2)cn1`, -1.9%.
`Cc1ccc(-c2nnc(CN3CCn4c(nnc4C4CC4)C3)o2)cc1`: the cytotoxicity at 10 µM was -6.37%.
Regarding `COc1c(C2CCCN2Cc2nc(C3CC3)no2)c(C)nn1C` (stereo unspecified), the cytotoxicity at 10 µM is -1.79%.
Then `COc1cc(Cl)ccc1C(=O)NCc1nncn1C`, with -4.35%; and `Cc1ccc(N(C)S(=O)(=O)c2cc(C(=O)O)cs2)cc1`, with 0.0898%; and `CCOc1ccc(Cl)c(C(=O)N2CCN(c3cnccn3)CC2)n1`, with -4.89%.
To `CC(C)c1n[nH]c(C2CN(C(=O)c3csnn3)CCO2)n1` (stereo unspecified) belongs -4.89%; to `COc1cc(C)ccc1OCCC(=O)N1CCCC1Cn1cccn1` (stereo unspecified), -7.81%; to `Cn1ncc2c(=O)[nH]c(CN3CCC(Cc4ccccc4)CC3)nc21`, -2.28%.
To `CCN(CC)C(=O)Cn1ccc2cc(NC(=O)C3CC3)ccc21` belongs -3.87%; to `Cc1nc(-c2ccsc2)ccc1C(=O)NCCC1CCCO1` (stereo unspecified), -9.75%; to `Cc1nccn1C1CCCN(C(=O)c2cc(O)nc3ccccc23)C1` (stereo unspecified), -6.9%.
As for `CN(CC1CCCCC1)C(=O)c1ccc(-n2ncc(C#N)c2N)cc1`, the cytotoxicity at 10 µM was determined as 0.347%.
Then `COc1ccc(CN2CCc3sccc3C2C)cc1CN1CCOCC1` (stereo unspecified), with -0.782%.
To `COc1cc(CNCC(C)O)cc(Cl)c1OCc1ccc(C)cc1` (stereo unspecified) belongs -5.23%; to `c1csc(-c2noc(C3CN(Cc4ccc5c(c4)CCO5)C3)n2)c1`, -8.2%.
Then `CCN1CCO[C@@H]2CN(C(=O)c3ccc4[nH]ccc4c3)CC[C@@H]2C1`, with -116%.
Take `O=C(Cc1ccsc1)N1C[C@@H]2OCCN(c3cnccn3)[C@@H]2C1`: the cytotoxicity at 10 µM came out at 11.6%.
For `CCCC(=O)Nc1ccc2c(c1)C1(CCOCC1)CN2CCOC`, the cytotoxicity at 10 µM is -104%.
Then `CN(C)Cc1cnc2n1CCN(C(=O)Cc1ccc(F)cc1)CC2`, with -8.96%.
Consider `O=C(c1ccccc1)N1C[C@@H]2CCCO[C@@H]2[C@H](N2CCCC2)C1`, for which the cytotoxicity at 10 µM was -2.02%.
To `Cc1ccc(C(=O)N2C[C@@H]3CCCO[C@@H]3[C@H](N3CCOCC3)C2)cn1` belongs -3.4%.
Then `CN(C)C(=O)Cn1c2c(ccc1=O)CCN(Cc1cnn(C)c1)CC2`, with 0.886%; and `Cc1cc(C(=O)N2C[C@@H]3C(CN(C)CCCn4cccn4)[C@@H]3C2)c(C)o1` (stereo partly specified), with -55.4%.
